Measured values from the array DNA melting data of Ke et al. (doi:10.1101/2024.01.08.574731).

Assays:
[1] = folding enthalpy; higher = less favourable; fluorescence melt of hairpins on a sequencing array, two-state fit; settings: sodium 0.088 M
How it was run: (§1)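 Library hairpins on a sequenced MiSeq flow cell carried annealed Cy3 and quencher oligos, and their Cy3 fluorescence was imaged in 50 mM Na-HEPES pH 8.0 with 25 mM NaCl, in 2.5 °C steps up to 60 °C. Signals were normalised to Cy3 before quenching and to control constructs. Melting temperature and folding enthalpy were obtained from bootstrapped two-state fits, combined by inverse-variance weighting across four replicates, and the fitted temperatures were then raised by 9.35 °C to match UV melts.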

[2] = melting temperature; fluorescence melt of hairpins on a sequencing array, two-state fit, raised by 9.35 °C to match UV melts; settings: sodium 0.088 M
How it was run: as §1

Row | Sequence | folding enthalpy [1] [kcal/mol] | Tm [2] [°C]
1 | GATCCCCATGGGATC ((((((...)))))) | -37.5 | 63
2 | GTAACCGAAAGGTGTTAC ((((((....)))..))) | -12.6 | 35
3 | GCTCTTGGAAACAAGAGC (((((((....))))))) | -37.2 | 63.2
4 | GCAGGTTCGAAAGAATGC (((..(((....)))))) | -11.1 | 30.9
5 | GATATAGGAAACTATATC (((((((....))))))) | -33.4 | 45.5
6 | GTGATTCCGAAAGGACAC (((..(((....)))))) | -15.3 | 31.1
7 | GGCCTCCGAAAGGAAGCC (((.(((....))).))) | -40.9 | 55.5
8 | GCGTTTCACGC ((((...)))) | -34.8 | 59.1
9 | GCTTCCGAAAGGAACAGC ((((((....)))..))) | -15.1 | 38.3
10 | GGAGCCGAAAGGCTGTCC ((((((....)))..))) | -8.93 | 41
11 | GAGCACGAAAGTGACCTC ((((((....)))..))) | -15.1 | 39.6
12 | GATAGTGGAAACATTATC ((((.((....)).)))) | -18.4 | 31
13 | GCGATGCGAAAGCAAGGC ((..(((....)))..)) | -17.2 | 42.3
14 | GTCTGACGAAAGTCCGAC (((.(((....))).))) | -28.5 | 49
15 | GATTCAGGAAACTGGATC (((.(((....))).))) | -36.7 | 41.9
16 | GAAATGGGAAACCATTTC (((((((....))))))) | -37.5 | 53.9
17 | GATCCTCCAGAGGATC ((((((....)))))) | -35.5 | 55.5
18 | GATCAATATGTTGATC ((((((....)))))) | -38.9 | 49
19 | GTTTTGCGAAAGCATAAC (((.(((....))).))) | -25.4 | 45.3
20 | CTCCTGAAAAGGAG (((((....))))) | -20.3 | 51.2
21 | GATCTAGCCGTAGATC ((((((....)))))) | -31.2 | 44.5
22 | GTGAGCGGAAACGCTCGC (.(((((....))))).) | -18.4 | 62.7
23 | GTAGCTGGAAACAGTTAC (((.(((....))).))) | -32.8 | 42.8
24 | CGTCTGCGGAAACGCACG (((..(((....)))))) | -12.2 | 38.7

Row | Sequence | folding enthalpy [1] [kcal/mol] | Tm [2] [°C]
25 | GCACAATCGAAAGATTGC (((..(((....)))))) | -10.3 | 34.5
26 | GATCCTCTCAAGGATC ((((((....)))))) | -39.9 | 53.2
27 | GCAACGCGAAAGCCTGGC ((.(.((....)).).)) | -6.76 | 30.8
28 | GACGTCGGAAACGGTGTC (((..((....))..))) | -25.7 | 43
29 | TACGAGAAATCGTA (((((....))))) | -14.9 | 37.5
30 | GGCGATCGAAAGATTGCC (((.(((....))).))) | -46.7 | 62.9
31 | GGCGAGTCGAAAGACGCC (((..(((....)))))) | -22.2 | 56.3
32 | GGGGGCGAAAGCCTGCCC ((((((....)))..))) | -13.7 | 43.8
33 | GGGCACGCGAAAGCGCCC (((..(((....)))))) | -16.2 | 58.7
34 | GTCTATGCGAAAGCAGAC (((..(((....)))))) | -16.9 | 42.1
35 | ACCCAGAAATGGGT (((((....))))) | -18.3 | 47.9
36 | GTATTCGCGAAAGCGTAC (((..(((....)))))) | -8 | 23.4
37 | GATCAAGGAAACTCGATC ((((.((....)).)))) | -17.2 | 28.4
38 | GATCGTAAAGACGATC ((((((....)))))) | -31.4 | 51.1
39 | GGATGTCGAAAGACTCC (((.(((....)))))) | -25.3 | 51.8
40 | GGCGAACGAAAGTTTGCC (((.(((....))).))) | -37 | 62.1
41 | GCACGTACGAAAGTATGC (((..(((....)))))) | -16 | 31.3
42 | GCCACGGGAAACCACGGC (((..((....))..))) | -34.4 | 46.5
43 | GCCTGCGGAAACGCAGAC (.(((((....))))).) | -12.1 | 50
44 | GGTATGCCGAAAGGCACC (((..(((....)))))) | -9.19 | 34.1
45 | GTCAGTGCGAAAGCAGAC (((..(((....)))))) | -14.4 | 39.6
46 | GTTACCGAAAGGTGCAAC ((((((....)))..))) | -8.88 | 27.3
47 | GATCCGCTACGGATC ((((((...)))))) | -31.7 | 57.2
48 | GCCCCCGCGAAAGCGGGC (((..(((....)))))) | -4.3 | 34.8

Row | Sequence | folding enthalpy [1] [kcal/mol] | Tm [2] [°C]
49 | GCTTGGCGAAAGCACAGC (((..((....))..))) | -18.2 | 42.2
50 | GATTAGCGAAAGCTTATC (((.(((....))).))) | -20.5 | 39.1
51 | GCTGGGCGAAAGCTCTGC ((.(.((....)).).)) | -22.3 | 53.1
52 | GATCCGGTCTCGGATC ((((((....)))))) | -26.6 | 58.6
53 | GCGAGCCGTCGC ((((....)))) | -20 | 52.7
54 | GATCGGAATCCCGATC ((((((....)))))) | -36.3 | 53.9
55 | GCCTGAGGAAACTTAGGC ((((.((....)).)))) | -31.2 | 48.8
56 | GCGGCGTACCGC ((((....)))) | -17.2 | 64.7
57 | TCCGTGAAAACGGA (((((....))))) | -18 | 53.8
58 | GATCGTATGGACGATC ((((((....)))))) | -27 | 56.5
59 | GCCGTGCGAAAGCACAGC ((.((((....)))).)) | -14 | 61.2
60 | GGTTACGGAAACGTAATC (.(((((....))))).) | -30.5 | 45.5
61 | GATCTTTGGCAAGATC ((((((....)))))) | -29 | 40
62 | GCTCTGCGAAAGCATAGC (((.(((....))).))) | -41.8 | 49.8
63 | GAAAGTGGAAACGCTTTC (((((.(....).))))) | -27.6 | 44.2
64 | GTGAAGGGAAACCCTCAC ((((.((....)).)))) | -26.9 | 43.3
65 | GCGAATCGAAAGATCCGC (((.(((....))).))) | -47 | 52.3
66 | GGAACTCGAAAGAGGTCC (((.(((....))).))) | -39 | 60
67 | GCTCACGGAAACGCAAGC (((..((....))..))) | -8.31 | 26.8
68 | GAAGCTGGAAACAGTTTC (((.(((....))).))) | -27.1 | 41.6
69 | GCGGAGCCCCGC ((((....)))) | -10.7 | 55.8
70 | GTATCCCGAAAGGGTTAC (((.(((....))).))) | -21 | 47.4
71 | GATCCTTGCTAGGATC ((((((....)))))) | -35.7 | 53.7
72 | GCAGACGAAAGTCGTGC ((((((....))).))) | -24.1 | 54.1

Row | Sequence | folding enthalpy [1] [kcal/mol] | Tm [2] [°C]
73 | GATCCTTTCCAGGATC ((((((....)))))) | -46.1 | 51.7
74 | GATCTGAGGACAGATC ((((((....)))))) | -26.1 | 46.3
75 | GCGACCGATCGC ((((....)))) | -21.4 | 45.6
76 | GGGGTGGGAAACCACCTC (.(((((....))))).) | -16.2 | 55.2
77 | GATCGGCGTCCCGATC ((((((....)))))) | -40.3 | 55.4
78 | GCGGACACCCGC ((((....)))) | -20.9 | 53.5
79 | GCTTTCGAAAGAAAGAGC ((((((....)))..))) | -19.7 | 43.5
80 | GATCTTACTAAAGATC ((((((....)))))) | -33 | 43
81 | GATCCGGATACGGATC ((((((....)))))) | -38.8 | 67.9
82 | GGCGTTGGAAACAGTGCC (((..((....))..))) | -28.2 | 42.6
83 | GACCGAGCGAAAGCTGTC (((..(((....)))))) | -15.3 | 36.8
84 | GCCCCCGAAAGGGCTGGC ((((((....)))..))) | -16.2 | 61.8
85 | GTCCTATCGAAAGATGAC (((..(((....)))))) | -8.25 | 23.4
86 | GCCGGCGAAAGCCGTGGC ((((((....)))..))) | -13.1 | 58.4
87 | GCAAATGAAAATTTGC ((((((....)))))) | -45.3 | 52.3
88 | GCGAAACGAAAGTTCGC (((.(((....)))))) | -32.9 | 62.7
89 | GATCTTCGCAAGATC ((((((...)))))) | -33.7 | 45.4
90 | GTCCGCGGAAACGCAGAC (((.(((....))).))) | -21.5 | 49.9
91 | GTTCTGTCGAAAGACAAC (((..(((....)))))) | -9.57 | 23.8
92 | CGGTGCGGAAACGCCCCG (((.(((....))).))) | -28.6 | 53.9
93 | GACGGTACGAAAGTAGTC (((..(((....)))))) | -16 | 34.5
